pIC50: −log10 of the molar value. ≈ marks a conversion by molar mass, not a printed value.
Key:
Leishmania amazonensis [1] = experiment: Antileishmanial activity against Leishmania mexicana amazonensis promastigotes by trypan blue exclusion method; type: functional, organism-based
Procedure, shortened: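 L. mexicana amazonensis promastigotes cultured in liver infusion-tryptose medium with lactalbumin and 10% FCS at 26°C, unagitated. Cultures started at 2 × 10⁶ cells/ml and drug added at 0.5–1 × 10⁷ cells/ml. Density counted by electronic particle counter and hemocytometer. Viability by trypan blue exclusion. Triplicate growth experiments.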

L6 = experiment: Cytotoxicity against rat L6 cells after 72 hrs by resazurin assay; type: cell-based; conditions: L6, 72 h
Procedure, shortened: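 L-6 cells seeded at 4 × 10⁴ cells/ml in RPMI 1640 with 10% FBS and 2 mM L-glutamine. After 24 h, medium replaced with serial drug dilution and incubated for 72 h at 37°C in 5% CO2. Resazurin added for 2–4 h, fluorescence read at ex 536/em 588 nm. IC50 from sigmoidal curve. Duplicate, with an independent repeat for actives.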

Leishmania amazonensis [2] = experiment: Inhibition of sterol biosynthesis in Leishmania mexicana amazonensis promastigotes assessed as reduction in endogenous episterol level at 10 uM after 96 hrs by gas-liquid chromatography; type: functional; set-up: scale not given: the % may be the effect or the level left
Procedure, shortened: (§1)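 L. mexicana promastigotes exposed to compound for 96 h. Total lipids extracted and neutral sterols separated from polar lipids by silicic acid column chromatography. Sterols analysed by TLC and by quantitative capillary gas-liquid chromatography with mass spectrometry. Composition expressed as mass % of free sterols, compared with untreated control.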

[3] = target: T1, Farnesyltransferase, putative (Leishmania major, UniProt Q4Q5W4); experiment: Inhibition of Leishmania major recombinant squalene synthase expressed in Escherichia coli by liquid scintillation counter
T1 sequence (Q4Q5W4 whole entry): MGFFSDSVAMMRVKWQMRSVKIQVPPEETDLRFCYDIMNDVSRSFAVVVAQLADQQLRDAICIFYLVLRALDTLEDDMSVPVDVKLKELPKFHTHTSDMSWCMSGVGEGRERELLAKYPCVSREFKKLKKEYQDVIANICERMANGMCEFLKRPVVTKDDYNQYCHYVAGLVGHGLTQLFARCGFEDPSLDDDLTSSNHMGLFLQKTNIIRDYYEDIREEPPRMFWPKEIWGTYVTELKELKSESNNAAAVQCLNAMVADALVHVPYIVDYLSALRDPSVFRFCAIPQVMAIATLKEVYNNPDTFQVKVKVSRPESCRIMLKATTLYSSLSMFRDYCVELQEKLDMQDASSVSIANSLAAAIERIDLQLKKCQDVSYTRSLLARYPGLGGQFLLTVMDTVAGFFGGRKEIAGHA
Procedure, shortened: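 Soluble E. coli extract expressing L. major SQS truncated by 16 N-terminal and 40 C-terminal residues. Buffer: 50 mM phosphate pH 7.4, 20 mM MgCl2, 5 mM CHAPS, 1% Tween 80, 10 mM DTT, BSA, 0.25 mM NADPH, and a glucose-6-phosphate/G6PDH regenerating system. Substrate 0.5 μM radiolabelled farnesyl pyrophosphate. Squalene band counted by scintillation. IC50 from hyperbolic plot of five concentrations in duplicate, usually run twice.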

Leishmania amazonensis [4] = experiment: Inhibition of sterol biosynthesis in Leishmania mexicana amazonensis promastigotes assessed as reduction in endogenous cholesta-7,24-dien-3beta-ol level at 10 uM after 96 hrs by gas-liquid chromatography; type: functional; set-up: scale not given: the % may be the effect or the level left; procedure, shortened: as §1
Trypanosoma cruzi = experiment: Antitrypanosomal activity against trypomastigotes of Trypanosoma cruzi Tulahuen C2C4 containing lacZ gene in rat L6 cells after 4 days by chlorophenol red-beta-D-galactopyranoside/Nonidet assay; type: functional, organism-based; conditions: Tulahuen C2C4, L6, 96 h
Procedure, shortened: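 L-6 rat myoblasts seeded at 2,000 cells/well in RPMI 1640 with 10% FBS and 2 mM L-glutamine. After 24 h, 5,000 T. cruzi Tulahuen C2C4 lacZ trypomastigotes added with serial drug dilution. Incubated at 37°C in 5% CO2 for 4 days. CPRG/Nonidet substrate added and colour read at 540 nm after 2–4 h. IC50 from sigmoidal curve. Duplicate determinations.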

Leishmania amazonensis [5] = experiment: Inhibition of sterol biosynthesis in Leishmania mexicana amazonensis promastigotes assessed as reduction in endogenous 5-dehydro episterol level at 10 uM after 96 hrs by gas-liquid chromatography; type: functional; set-up: scale not given: the % may be the effect or the level left; procedure, shortened: as §1
Leishmania donovani = experiment: Antileishmanial activity against Leishmania donovani MHOM/ET/67/L82 axenic amastigotes after 72 hrs by resazurin assay; type: functional, organism-based; conditions: MHOM/ET/67/L82, 72 h
Procedure, shortened: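 L. donovani MHOM/ET/67/L82 amastigotes grown axenically at 37°C in synthetic minimal medium at pH 5.4 with 10% heat-inactivated FBS under 5% CO2. 1 × 10⁵ amastigotes per well with seven threefold dilutions, 30 to 0.041 μg/ml. After 72 h, resazurin added for 2–4 h more. Fluorescence read at ex 536/em 588 nm. IC50 taken from sigmoidal curve. Run in duplicate, with an independent repeat for actives.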

[6] = test system: Trypanosoma brucei rhodesiense; experiment: Trypanocidal activity against Trypanosoma brucei rhodesiense STIB 900 bloodstream form after 72 hrs by resazurin assay; type: functional, organism-based; conditions: STIB 900, 72 h
Procedure, shortened: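 T. b. rhodesiense STIB 900 bloodstream forms in MEM with 2-mercaptoethanol and 15% heat-inactivated horse serum, with serial drug dilutions. Incubated 72 h at 37°C in 5% CO2. Resazurin added for 2–4 h more, fluorescence read at ex 536/em 588 nm. IC50 from sigmoidal curve. Duplicate, with an independent repeat for actives.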

Leishmania amazonensis [7] = experiment: Inhibition of sterol biosynthesis in Leishmania mexicana amazonensis promastigotes assessed as reduction in exogenous cholesterol level at 10 uM after 96 hrs by gas-liquid chromatography; type: functional; set-up: scale not given: the % may be the effect or the level left; procedure, shortened: as §1
Plasmodium falciparum = experiment: Antiplasmodial activity after 48 hrs against chloroquine and pyrimethamine-resistant Plasmodium falciparum K1 in human erythrocytes by [3H]hypoxanthine uptake; type: functional, organism-based
Procedure, shortened: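 P. falciparum K1 in human red cells in RPMI 1640 with 5% Albumax, exposed to serial drug dilutions. Incubated 48 h at 37°C under reduced oxygen, then 0.5 μCi [³H]hypoxanthine per well for 24 h more. Cells harvested onto glass-fibre filters and counted by scintillation. Result expressed as % of untreated control, with IC50 from sigmoidal curve. Duplicate, plus an independent repeat for actives.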

Leishmania amazonensis [8] = experiment: Inhibition of sterol biosynthesis in Leishmania mexicana amazonensis promastigotes assessed as reduction in endogenous cholesta-5,7,24-trien-3beta-ol level at 10 uM after 96 hrs by gas-liquid chromatography; type: functional; set-up: scale not given: the % may be the effect or the level left; procedure, shortened: as §1
Leishmania amazonensis [9] = experiment: Inhibition of sterol biosynthesis in Leishmania mexicana amazonensis promastigotes assessed as reduction in exogenous cholesterol level at 3 uM after 96 hrs by gas-liquid chromatography; type: functional; set-up: scale not given: the % may be the effect or the level left; procedure, shortened: as §1
Leishmania amazonensis [10] = experiment: Inhibition of sterol biosynthesis in Leishmania mexicana amazonensis promastigotes assessed as reduction in endogenous episterol level at 1 uM after 96 hrs by gas-liquid chromatography; type: functional; set-up: scale not given: the % may be the effect or the level left; procedure, shortened: as §1
Leishmania amazonensis [11] = experiment: Inhibition of sterol biosynthesis in Leishmania mexicana amazonensis promastigotes assessed as reduction in exogenous cholesterol level at 1 uM after 96 hrs by gas-liquid chromatography; type: functional; set-up: scale not given: the % may be the effect or the level left; procedure, shortened: as §1
Leishmania amazonensis [12] = experiment: Inhibition of sterol biosynthesis in Leishmania mexicana amazonensis promastigotes assessed as reduction in endogenous 5-dehydro episterol level at 1 uM after 96 hrs by gas-liquid chromatography; type: functional; set-up: scale not given: the % may be the effect or the level left; procedure, shortened: as §1
Leishmania amazonensis [13] = experiment: Inhibition of sterol biosynthesis in Leishmania mexicana amazonensis promastigotes assessed as reduction in endogenous episterol level at 3 uM after 96 hrs by gas-liquid chromatography; type: functional; set-up: scale not given: the % may be the effect or the level left; procedure, shortened: as §1
Leishmania amazonensis [14] = experiment: Inhibition of sterol biosynthesis in Leishmania mexicana amazonensis promastigotes assessed as reduction in endogenous 5-dehydro episterol level at 3 uM after 96 hrs by gas-liquid chromatography; type: functional; set-up: scale not given: the % may be the effect or the level left; procedure, shortened: as §1

Work on `OC[C@@H]1CC2CCN1C[C@@H]2C#Cc1cnc2ccccc2c1` (some centres undefined) yielded an MIC (Leishmania amazonensis [1]) greater than 10 µM, a pIC50 (L6) of 3.77 and an Activity (Leishmania amazonensis [2]) of 13.7%. It also gave a pIC50 [3] of less than 6.00, an Activity (Leishmania amazonensis [4]) of 12.3% and a pIC50 (Trypanosoma cruzi) of 4.72. For the same compound, the Activity (Leishmania amazonensis [5]) was 40.6%, the pIC50 (Leishmania donovani) was 4.10 and the pIC50 [6] was 5.15. It also gave an Activity (Leishmania amazonensis [7]) of 27.5%, a pIC50 (Plasmodium falciparum) of 5.77 and an Activity (Leishmania amazonensis [8]) of 5.9%.

Compound `OC1(C#Cc2ccc(OCc3ccccc3)cc2)CN2CCC1CC2` (centres undefined) has an MIC (Leishmania amazonensis [1]) of 1 µM (≈ 0.333 µg/mL), a pIC50 (L6) of 4.35 and an Activity (Leishmania amazonensis [9]) greater than 99%. For the same compound, the Activity (Leishmania amazonensis [10]) was 8.4%, the pIC50 (Trypanosoma cruzi) was 5.02 and the pIC50 (Leishmania donovani) was 5.49. The Activity (Leishmania amazonensis [11]) was 74.6%, the pIC50 [6] was 5.72 and the pIC50 (Plasmodium falciparum) was 5.72. For the same compound, the Activity (Leishmania amazonensis [12]) was 17%.

For `CCOC(=O)c1ccc(C#C[C@H]2CN3CCC2C[C@H]3CO)cc1` (some centres undefined), the MIC (Leishmania amazonensis [1]) was greater than 10 µM, the pIC50 (L6) was 4.42 and the Activity (Leishmania amazonensis [2]) was 4.1%. The pIC50 [3] was less than 6.00, the Activity (Leishmania amazonensis [4]) was 3.3% and the pIC50 (Trypanosoma cruzi) was 4.71. It also gave an Activity (Leishmania amazonensis [5]) of 50.3%, a pIC50 (Leishmania donovani) of 4.99 and a pIC50 [6] of 5.77. It also gave an Activity (Leishmania amazonensis [7]) of 18.7%, a pIC50 (Plasmodium falciparum) of 6.22 and an Activity (Leishmania amazonensis [8]) of 23.6%.

In the case of `CC(C)OC(=O)c1ccc(C2=CN3CCC2CC3)cc1`, the MIC (Leishmania amazonensis [1]) was 3 µM (≈ 0.814 µg/mL), the pIC50 (L6) was 3.82 and the Activity (Leishmania amazonensis [9]) was 74.5%. For the same compound, the pIC50 [3] was less than 6.00, the Activity (Leishmania amazonensis [10]) was 12.8% and the pIC50 (Trypanosoma cruzi) was 4.64. It also gave a pIC50 (Leishmania donovani) of 5.96, an Activity (Leishmania amazonensis [11]) of 44.4% and a pIC50 [6] of 5.14. The Activity (Leishmania amazonensis [13]) was 25.5%, the pIC50 (Plasmodium falciparum) was 4.85 and the Activity (Leishmania amazonensis [12]) was 42.8%.

Work on `CCCCCCOc1ccc(C#CC2(O)CN3CCC2CC3)cc1` (centres undefined) yielded an MIC (Leishmania amazonensis [1]) of 1 µM (≈ 0.327 µg/mL), a pIC50 (L6) of 4.80 and an Activity (Leishmania amazonensis [9]) greater than 99%. It also gave an Activity (Leishmania amazonensis [10]) of 14.6%, a pIC50 (Trypanosoma cruzi) of 5.25 and a pIC50 (Leishmania donovani) of 5.33. The Activity (Leishmania amazonensis [11]) was 20.4%, the pIC50 [6] was 6.30 and the pIC50 (Plasmodium falciparum) was 6.15. The Activity (Leishmania amazonensis [12]) was 65%.

Compound `Cc1cc(C)cc(C#CC2(O)CN3CCC2CC3)c1` (centres undefined) has an MIC (Leishmania amazonensis [1]) of 10 µM (≈ 2.55 µg/mL), an Activity (Leishmania amazonensis [14]) of 68.4% and a pIC50 (L6) of 3.76. The Activity (Leishmania amazonensis [2]) was 11.9%, the Activity (Leishmania amazonensis [9]) was 19.6% and the pIC50 [3] was less than 6.00. The pIC50 (Trypanosoma cruzi) was 4.72, the Activity (Leishmania amazonensis [5]) was 39.9% and the pIC50 (Leishmania donovani) was 4.90. For the same compound, the pIC50 [6] was 5.04, the Activity (Leishmania amazonensis [13]) was 12% and the Activity (Leishmania amazonensis [7]) was 48.2%. For the same compound, the pIC50 (Plasmodium falciparum) was 5.37.

For `COc1ccc(COc2ccc(C#CC3(O)CN4CCC3CC4)cc2)cc1OC` (centres undefined), the MIC (Leishmania amazonensis [1]) was 1 µM (≈ 0.393 µg/mL), the Activity (Leishmania amazonensis [14]) was 69.8% and the pIC50 (L6) was 4.10. It also gave an Activity (Leishmania amazonensis [2]) of 16.6%, an Activity (Leishmania amazonensis [9]) of 15.6% and a pIC50 (Trypanosoma cruzi) of 4.87. For the same compound, the Activity (Leishmania amazonensis [5]) was 38.8%, the pIC50 (Leishmania donovani) was 5.34 and the pIC50 [6] was 5.47. It also gave an Activity (Leishmania amazonensis [13]) of 14.6%, an Activity (Leishmania amazonensis [7]) of 44.6% and a pIC50 (Plasmodium falciparum) of 5.70.

For `C1=C(c2ccc3ccccc3c2)C2CCN1CC2`, the MIC (Leishmania amazonensis [1]) was 3 µM (≈ 0.706 µg/mL), the Activity (Leishmania amazonensis [14]) was 35.2% and the pIC50 (L6) was 4.00. The Activity (Leishmania amazonensis [2]) was 14.2%, the Activity (Leishmania amazonensis [9]) was 35.9% and the pIC50 [3] was less than 6.00. For the same compound, the pIC50 (Trypanosoma cruzi) was 4.47, the Activity (Leishmania amazonensis [5]) was 52% and the pIC50 (Leishmania donovani) was 4.91. The pIC50 [6] was 4.62, the Activity (Leishmania amazonensis [13]) was 28.9% and the Activity (Leishmania amazonensis [7]) was 33.8%. It also gave a pIC50 (Plasmodium falciparum) of 4.96.
